Assay results from ChEMBL document CHEMBL4229369, “Design, synthesis and antitubercular evaluation of benzothiazinones containing a piperidine moiety” (Eur J Med Chem, 2018).
Converted amounts (≈) assume the structure as drawn.

Tests used:
[1] = tested on: Mycobacterium tuberculosis; test: Antitubercular activity against Mycobacterium tuberculosis H37Rv ATCC27395 after 7 days by Alamar blue assay; assay type: functional; settings: 168 h
In short: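 Inoculum grown to late log phase in Middlebrook 7H9 with 0.2% glycerol, 0.05% Tween 80 and 10% ADC, then washed in PBS, filtered through 8 µm to remove clumps and frozen at -80 °C. Twofold compound dilutions in 7H9-ADC-TG with 2 × 10⁵ CFU per well, 37 °C. Alamar blue and Tween 80 added on day 7, read after 16-24 h (ex 530/em 590 nm). MIC is the lowest concentration giving ≥90% fluorescence reduction versus bacterium-only controls.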

[2] = Half life in ICR mouse at 50 mg/kg, po administered as single dose by HPLC analysis; assay type: ADME, organism-based; settings: in vivo
In short: (§1)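 SPF female ICR mice (20-25 g), fasted overnight, 3 per group; single oral dose 50 mg/kg as suspension in 0.5% CMC. Jugular vein blood at 0.25, 0.5, 1, 2, 4, 6, 8 and 24 h; serum stored at −20 °C, protein removed with acetonitrile, supernatant dried, redissolved in acetonitrile and analysed by HPLC. Parameters derived directly from the experimental data.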

[3] = Tmax in ICR mouse at 50 mg/kg, po administered as single dose by HPLC analysis; assay type: ADME, organism-based; settings: in vivo; in short: as §1
[4] = Cmax in ICR mouse at 50 mg/kg, po administered as single dose by HPLC analysis; assay type: ADME, organism-based; set-up: dose 50 mg/kg, route oral; settings: in vivo; in short: as §1
[5] = AUC (0 to infinity) in ICR mouse at 50 mg/kg, po administered as single dose by HPLC analysis; assay type: ADME, organism-based; set-up: dose 50 mg/kg, route oral, time infinity; settings: in vivo; in short: as §1
[6] = MRT in ICR mouse at 50 mg/kg, po administered as single dose by HPLC analysis; assay type: ADME, organism-based; settings: in vivo; in short: as §1

| SMILES | MIC90 [1] [µg/mL] | further results |
| --- | --- | --- |
| O=c1nc(N2CCC(CN3CCC4(CC3)OCCO4)CC2)sc2c([N+](=O)[O-])cc(C(F)(F)F)cc12 | 3.71 (≈ 7.21 µM) | – |
| CN(C1CCCCC1)C1CCN(c2nc(=O)c3cc(C(F)(F)F)cc([N+](=O)[O-])c3s2)CC1 | 0.973 (≈ 2.07 µM) | – |
| CC1CCCCN1CC1CCN(c2nc(=O)c3cc(C(F)(F)F)cc([N+](=O)[O-])c3s2)CC1 (stereo unspecified) | 1.92 (≈ 4.08 µM) | – |
| O=c1nc(N2CCC(CN3CCCCC3)CC2)sc2c([N+](=O)[O-])cc(C(F)(F)F)cc12 | 0.481 (≈ 1.05 µM) | – |
| CCN(CC)CC1CCN(c2nc(=O)c3cc(C(F)(F)F)cc([N+](=O)[O-])c3s2)CC1 | 1.82 (≈ 4.11 µM) | – |
| O=c1nc(N2CCC(CN3CCCCCC3)CC2)sc2c([N+](=O)[O-])cc(C(F)(F)F)cc12 | 1.32 (≈ 2.81 µM) | – |
| O=c1nc(N2CCC(NC3CCCCC3)CC2)sc2c([N+](=O)[O-])cc(C(F)(F)F)cc12 | 0.959 (≈ 2.1 µM) | – |
| O=c1nc(N2CCC(CN3CCC(O)CC3)CC2)sc2c([N+](=O)[O-])cc(C(F)(F)F)cc12 | 1.96 (≈ 4.15 µM) | – |
| CC1CCN(CC2CCN(c3nc(=O)c4cc(C(F)(F)F)cc([N+](=O)[O-])c4s3)CC2)CC1 | 0.488 (≈ 1.04 µM) | – |
| O=c1nc(N2CCC(CN3CCC(C(F)(F)F)CC3)CC2)sc2c([N+](=O)[O-])cc(C(F)(F)F)cc12 | < 0.016 | half-life [2]: 3.3 h; Tmax [3]: 0.25 h; Cmax [4]: 1160 ng/mL; AUC(0-inf) [5]: 2490 ng·h/mL; MRT [6]: 4.26 h |
| O=c1nc(N2CCC(CN3CCCC3)CC2)sc2c([N+](=O)[O-])cc(C(F)(F)F)cc12 | 3.58 (≈ 8.09 µM) | – |
| CN1CCN(CC2CCN(c3nc(=O)c4cc(C(F)(F)F)cc([N+](=O)[O-])c4s3)CC2)CC1 | 7.84 (≈ 16.6 µM) | – |
| CC1CCCN(CC2CCN(c3nc(=O)c4cc(C(F)(F)F)cc([N+](=O)[O-])c4s3)CC2)C1 (stereo unspecified) | 0.241 (≈ 0.512 µM) | – |
| NNC(=O)c1ccncc1 [ISONIAZID] | 0.037 (≈ 0.27 µM) | – |
| O=c1nc(N2CCN(CC3CCCCC3)CC2)sc2c([N+](=O)[O-])cc(C(F)(F)F)cc12 [MACOZINONE] | < 0.016 | – |
| CO[C@H]1/C=C/O[C@@]2(C)Oc3c(C)c(O)c4c(O)c(c(/C=N/N5CCN(C)CC5)c(O)c4c3C2=O)NC(=O)/C(C)=C\C=C\[C@H](C)[C@H](O)[C@@H](C)[C@@H](O)[C@@H](C)[C@H](OC(C)=O)[C@@H]1C [RIFAMPIN] | 0.084 (≈ 0.102 µM) | – |
